Sampled rows, rich in hits. Any-hit rate of the full collection: about 2.4%.
Rpn11 block: Rpn11 (human) deubiquitinase inhibition | human 26S proteasome, Ub4-pepOG fluorescence polarization; 20S core pre-blocked with epoxomicin | O00487 | AID 588493 | 360,000 compounds, 0.59% hits | inhibition, % at 20 µM;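 active = inhibition at 20 µM, scaled to each plate's controls, above about 33%, limit read from the data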
Neddylation inh: blocks human cullin neddylation; AID 651699; TR-FRET cullin neddylation, biochemical; inhibition, % at 25 µM; 360,000 compounds, 0.58% hits; P61081+Q13564; in the data active = inhibition above about 36%
CSN inh: CSN deneddylation inhibition | Q92905 | inhibition, % at 12.5 µM | Purified CSN, SCF-Nedd8-OG deneddylation, fluorescence polarization | 360,000 compounds, 0.38% hits | AID 651999;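 active = pattern-corrected inhibition above about 35%, with an unprinted fluorescence ratio check between 0.5 and 1.5, limit read from the data, passing the limit was not always enough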;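 note: 0% = enzyme with substrate and 100% = substrate without enzyme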
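Test system: Human Csn5 produced in HEK293T cells | Compound: 12.5 µM single point | Times: 90 min, room temperature | Signal: Fluorescence polarization readout | Read-out basis: % inhibition of substrate cleavage by Csn5 | Controls: no-enzyme wells high, enzyme-with-substrate wells low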
Rin1-Abl PPI inh: inhibitors of human Rin1-Abl protein interaction; P00519+Q13671; inhibition, % at 7.35 µM; AID 588664; 360,000 compounds, 0.4% hits; TR-FRET Rin1/Abl binding, biochemical; in the data active = inhibition above about 5%, passing the limit was not always enough
TPT1 inhibitor: inhibitors of Candida albicans tRNA 2'-phosphotransferase TPT1 | recombinant caTPT1, FP RNA substrate dephosphorylation | inhibition, % at 5 µM | 300,000 compounds, 0.81% hits;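 active = inhibition above the mean of all tested compounds plus 3 SD, set per screening campaign, cut at about 24% in these data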;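 note: plate controls were DMSO alone for no effect and ferristatin control at 100 nM for full effect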
HNF4A DNA FP: change in binding of human HNF4 alpha to DNA; P41235; HNF4a-FITC DNA binding, fluorescence polarization, 1 h; 360,000 compounds, 0.3% hits; AID 1224865; activity change, % at 10 µM; in the data active = activity change above about 30%, passing the limit was not always enough
Target sequence (P41235 whole entry, looked up): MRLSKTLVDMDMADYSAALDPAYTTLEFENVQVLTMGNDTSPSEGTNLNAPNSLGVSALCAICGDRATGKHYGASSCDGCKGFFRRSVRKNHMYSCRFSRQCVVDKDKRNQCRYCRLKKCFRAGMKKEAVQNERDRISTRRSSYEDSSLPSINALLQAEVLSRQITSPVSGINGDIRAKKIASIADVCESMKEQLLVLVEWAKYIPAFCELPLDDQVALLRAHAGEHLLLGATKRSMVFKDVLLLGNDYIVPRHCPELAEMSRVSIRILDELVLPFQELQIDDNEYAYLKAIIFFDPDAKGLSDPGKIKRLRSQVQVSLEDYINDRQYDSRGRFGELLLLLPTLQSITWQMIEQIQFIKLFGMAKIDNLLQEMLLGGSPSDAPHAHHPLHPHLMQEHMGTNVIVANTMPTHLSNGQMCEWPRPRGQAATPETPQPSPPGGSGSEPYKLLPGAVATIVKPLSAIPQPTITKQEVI
TPT1 inh confirm: confirmation of Candida albicans TPT1 inhibitors; inhibition, % at 5 µM; shares compounds with TPT1 inhibitor; 2,400 compounds, 74% hits; recombinant caTPT1, fluorescence polarization, RNase T1 coupled;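 active = inhibition above the primary screen limit, the mean inhibition of all tested compounds plus 3 SD, cut at about 25% in these data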
RNase T1 counter: counter-screen for TPT1 inhibitors: inhibitors of Aspergillus oryzae RNase T1 | RNase T1 cleavage, fluorescence polarization, 1536-well | shares compounds with TPT1 inhibitor | 2,400 compounds, 83% hits | inhibition, % at 5 µM;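 active = inhibition above the solvent-only control well mean plus 3 SD, limit set per screening run, cut at about 23% in these data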;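 note: plate controls were DMSO wells with enzyme for no effect and wells without RNase T1 for full effect; inhibitors block cleavage so intact labeled substrate keeps polarization high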
* marks the source's active call; other numbers are inactive results; nt = not tested or not shown.

SMILES	Rpn11 block	Neddylation inh	CSN inh	Rin1-Abl PPI inh	TPT1 inhibitor	HNF4A DNA FP	TPT1 inh confirm	RNase T1 counter
Cn1c(O)c(C=NCCN2CCOCC2)c(=O)n(C)c1=S	-4.3	-3.7	2.2	-1.6	-1.2	0.3	nt	nt
CC(=O)c1c(O)n(-c2cccc(Cl)c2)c(=O)[nH]c1=O (tested in a mixture with another compound)	29.3	6.2	12.2	4.3	28.4*	13.5	33.8*	42.7*
O=c1c2ccccc2nc(/C=C/c2ccc(O)cc2)n1-c1ccc(O)cc1	16.7	nt	-2.0	-3.9	10.0	8.5	nt	nt
CCOC(=O)[C@]12Cc3cc(C)ccc3[C@H]1N(C1CCCCC1)C(=O)c1cc(OC)ccc12	nt	5.1	0.4	nt	nt	1.0	nt	nt
CCCCn1c(=O)c(C=Nc2cccnc2Cl)c(O)n(CCCCl)c1=O	17.0	2.7	11.1	-2.6	29.9*	-2.2	9.4	13.6
c1ccc(CN2Cc3ccccc3-n3nncc3C2)nc1	1.7	0.2	5.8	-4.6	nt	-3.4	nt	nt
COc1ccc(-n2c(O)c(/C=C/C=Nc3ccccc3)c(=O)[nH]c2=O)cc1	nt	-8.3	8.2	-10.6	178.5*	176.6	195.6*	177.4*
O=C1NC(=O)N(Cc2ccccc2)C(=O)/C1=C/c1cnn(-c2ccccc2)c1	nt	nt	nt	nt	15.3	nt	nt	nt
COc1cccc(NP2(=O)OCC(C)([N+](=O)[O-])CO2)c1 (stereo not given)	-4.6	0.4	2.6	5.7	nt	0.0	nt	nt
O=c1[nH]c(=O)n(C2CCCCC2)c(O)c1/C=C/C=Nc1ccccc1	nt	-5.1	-27.9	-2.1	89.5*	121.3	80.8*	75.9*
NC(Cc1ccccc1Cl)c1nn[nH]n1 (stereo not given)	-8.0	-1.5	1.9	0.8	nt	5.9	nt	nt
Cc1ccc(-n2c(O)c(/C=C/C=Nc3ccccc3)c(=O)[nH]c2=O)cc1	27.6	1.4	26.8	-4.2	134.2*	71.0*	51.1*	48.2*
Cc1cc(C)c(Cn2c(C(=O)O)c(C=O)c3ccccc32)c(C)c1	nt	2.4	94.8	-2.1	52.9*	105.7	118.0*	119.6*
O=c1[nH]c(=O)n(-c2ccccc2)c(O)c1/C=C/C=Nc1ccccc1	nt	1.0	126.4	-7.0	157.4*	150.8	165.7*	159.9*
COC(/C(C)=C/C=C/C(C)=C/c1coc(C)n1)C(C)C1CC(O)C2(C)OC2C=CC(C)C2CC(CC(=O)O2)CC2OC2C(=O)O1 (stereo not given)	6.4	2.5	-0.8	4.4	nt	-0.2	nt	nt
CCn1c(O)c(C=NCCN2CCOCC2)c(=O)n(CC)c1=S	13.9	4.5	7.2	-1.1	38.5*	3.3	19.1	27.4*
CN1C(=O)/C(=C/c2cccn2-c2ccc3ccccc3c2)C(=O)NC1=S	2.9	-6.9	5.7	1.1	38.0*	-6.8	16.9	20.6
CCOC(=O)C1CCN(/C=C2/C(=O)NC(=S)N(c3ccccc3F)C2=O)CC1	8.3	-4.5	1.4	-2.0	3.6	-0.7	nt	nt
COc1ccc(N2C(=O)NC(=O)/C(=C\c3cn(C)c4ccccc34)C2=O)cc1	nt	0.3	14.2	1.9	66.9*	107.9*	68.4*	70.8*
O=Cc1c(C(=O)O)n(Cc2ccccc2Cl)c2ccccc12	-1.1	4.3	2.5	0.9	5.4	2.5	nt	nt
CCn1c(O)c(C=Nc2ccc(N3CCOCC3)cc2)c(=O)n(CC)c1=S	-154.4	-12.0	-69.3	4.7	66.2*	6.2	-25.9	-35.6
O=c1[nH]c(=S)n(-c2ccc(Cl)cc2)c(O)c1C=Nc1ccc(N2CCOCC2)cc1	-38.1	-28.9	8.9	-2.0	29.9*	2.5	-49.0	-32.5
COc1ccccc1/C=C1\C(=O)NC(=S)N(c2ccccc2)C1=O	23.1	-7.8	5.2	0.0	5.6	0.3	nt	nt
O=C(NCP(=O)(Oc1ccccc1)Oc1ccccc1)OCc1ccccc1	-5.6	-8.0	0.7	1.6	nt	1.1	nt	nt
Cc1cccc(C)c1-n1nnnc1C(c1cccs1)N1CCC2(CC1)C(=O)NCN2c1ccccc1 (stereo not given)	12.2	-9.2	1.9	5.5	nt	3.7	nt	nt
CCN(CC)c1ccc(/C=C2\C(=O)NC(=O)N(CC3CCCO3)C2=O)cc1 (stereo not given)	14.3	1.4	7.5	-3.0	13.4	6.1	nt	nt

Compound activity deposited in PubChem BioAssay by several laboratories.
